Assays:
[1] = Relative oral bioavailability of sodium, phosphate and hemisulfate salts in rats; format: in vivo, Sprague-Dawley rats; conditions: single oral 30 mg/kg, male rats
Method in brief: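 Male Sprague-Dawley rats, 4/group, received a single 30 mg/kg oral gavage dose in 1% methylcellulose of either parent acid or its sodium, phosphate or sulfate salt. Jugular-catheter blood was drawn at about 15 and 30 min and at 1, 2, 4, 8 and 24 h. Plasma parent was measured by LC/MS/MS with an internal standard. Relative AUClast and Cmax were corrected for molecular-weight differences.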

[2] = tested on: S. typhimurium strains TA98 and TA100; test: Abbreviated Ames; format: cell-based
Method in brief: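 Salmonella TA98 and TA100 plate-incorporation assay per OECD 471, run with and without rat liver S9. Test compound and its decarboxylated impurity were tested at concentrations up to and including 5000 µg/plate, with vehicle and positive controls. Revertant colony counts were compared with vehicle control, and bacterial toxicity was recorded.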

Structure (SMILES) | Cmax/Equiv. dose [1] | Cmax ([1]; S9632 measured in plasma) | %Cmax Relative to S9632 ([1]; corrected for molecular weight, 30 mg/kg) | Concentration with cytotoxicity (reduction in the background lawn) ([2]; TA98 and TA100 without metabolic activation) | Mutagenicity, result ([2]; plate incorporation, up to 5000 μg/plate, ±S9)
Cc1nc2cccc(OCC(C)(C)C(=O)NC(C)C)c2c(N)c1C(=O)O.Cc1nc2cccc(OCC(C)(C)C(=O)NC(C)C)c2c(N)c1C(=O)O.O=S(=O)(O)O [S1638] | 1.377 ng/mL/mg/kg | 34.80 ± 7.55 ng/mL | 106.7% | – | –
Cc1cc(N)c2c(OCC(C)(C)C(=O)NC(C)C)cccc2n1 [S9379, 4-amino-5-(3-(isopropylamino)-2,2-dimethyl-3-oxopropoxy)-2-methylquinoline] | – | – | – | 5000 μg/plate | not mutagenic

Source: article PMC5598146 (Toxicology Reports, 2015)
